1 molecule from ChEMBL document CHEMBL4414663, “Pyrazole-4-Carboxamide (YW2065): A Therapeutic Candidate for Colorectal Cancer via Dual Activities of Wnt/β-Catenin Signaling Inhibition and AMP-Activated Protein Kinase (AMPK) Activation” (J Med Chem, 2019) can be followed below.

Broadly, the half-life is the time in which the quantity being followed falls by half. As a reminder, the IC50 is the point on the concentration scale where inhibition reaches its midpoint. The GI50 is the concentration giving 50% growth inhibition. The term Cmax denotes the peak of the concentration-time curve.

Series [1] is described as follows: Half life in C57BL/6J mouse at 5 mg/kg, po by UPLC-MS analysis. The conditions noted are these: in vivo. The series is classed as ADME, organism-based. The method in brief: (§1)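 Male C57BL/6J mice, 2-3 months, 23-26 g. Single 5 mg/kg dose in 5% Kolliphor in saline, given iv (n=3) or by oral gavage (n=5). Tail-vein blood taken at 0.25, 0.5, 1, 4, 8 and 12 h and spun to plasma. Plasma analysed by LC-MS/MS on a triple quadrupole with a C18 column. Parameters from non-compartmental analysis.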

Series [2] is filed under the species Homo sapiens. Kind of series: Inhibition of Wnt/beta-Catenin signaling in human SW620 cells assessed as reduction in cyclinD1 mRNA expression at 10 uM incubated for 24 hrs by real-time PCR analysis. It counts as cell-based. The essentials:
(§2)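 SW620 cells (RPMI 1640, 10% FBS) in 6-well plates, incubated 24 h, then treated with compound at several concentrations, three replicates each, for 24 h. Total RNA isolated with Trizol/phenol-chloroform; 2 µg reverse transcribed; Wnt target gene mRNA quantified by PCR.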
(In qPCR the cycle at which signal appears reflects the starting amount.)

Series [3] concerns SW480. Kind of series: Induction of apoptosis in human SW480 cells incubated for 48 hrs by AAD-7 and FITC-annexin-V staining based flow cytometry. It counts as functional, cell-based. In general terms: In flow cytometry, cells or beads pass a laser one at a time.
For series [4], the species on record is Homo sapiens. Kind of series: Inhibition of Wnt/beta-Catenin signaling in human SW620 cells assessed as reduction in beta-catenin protein level at 1 to 30 uM by Western blot analysis. It counts as cell-based. The method in brief:
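SW620 cells treated with a dose range of compound and lysed in RIPA buffer with protease inhibitor. Protein at 2 mg/mL, denatured at 98 °C for 5 min, run on 7.5% SDS-PAGE and transferred to nitrocellulose. Blocked in 5% BSA; rabbit anti-β-catenin (1:2,000) overnight at 4 °C with β-actin as loading control. HRP secondary (1:8000), 2 h; ECL detection.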
In general terms: Immunoblotting shows a protein as a band on a membrane.

Series [5] has as its target MAP kinase-activated protein kinase 3 (Homo sapiens) (UniProt Q16644). Kind of series: Inhibition of MAPKAPK3 (unknown origin) at 1000 nM relative to control. The essentials: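 Single-concentration screen at 1000 nM against a 273-kinase panel, reported as percent inhibition.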
The test system of series [6] is SW-620. Nature of the series: Induction of apoptosis in human SW620 cells assessed as necrotic cells level at 10 uM incubated for 48 hrs by AAD-7 and FITC-annexin-V staining based flow cytometry (reference value: 0.027%). It counts as functional.
A further series deals with HT-29. Nature of the series: Induction of apoptosis in human HT-29 cells incubated for 48 hrs by AAD-7 and FITC-annexin-V staining based flow cytometry. It counts as functional, cell-based.
Series [7] relates to SW-620. Nature of the series: Induction of apoptosis in human SW620 cells assessed as early apoptotic cells level at 1 uM incubated for 48 hrs by AAD-7 and FITC-annexin-V staining based flow cytometry (reference value: 18.6%). It counts as functional.
Series [8] is described as follows: Toxicity in C57BL/6 mouse assessed as effect on BUN level at 100 mg/kg/day, ip for 21 days. The conditions noted are these: in vivo, 504 h. The series is classed as organism-based.
Series [9] has as its system SW-620. Kind of series: Induction of apoptosis in human SW620 cells assessed as necrotic cells level at 1 uM incubated for 48 hrs by AAD-7 and FITC-annexin-V staining based flow cytometry (reference value: 0.027%). It counts as functional.
Series [10] deals with SW-620. Kind of series: Antitumor activity against human SW620 cells xenografted in nude mouse assessed as reduction in tumor weight at 50 mg/kg, ip QD for 32 consecutive days. The series is classed as functional, organism-based. The method in brief:
(§3)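 Six-week-old nude mice injected subcutaneously with 2×10^6 SW620 cells. Randomised at mean tumor volume 100–200 mm³ (n=6/group). Given 10 or 50 mg/kg ip daily for 32 consecutive days; vehicle 10% DMSO, 10% Kolliphor, 80% saline. Tumor volume measured every other day. Tumors weighed after euthanasia at day 32. t test against vehicle.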

The subject of series [11] is SW-620. Kind of series: Growth inhibition of human SW620 cells over-expressing constitutively active beta-catenin S33Y mutant incubated for 72 hrs by Cell-titer-fluor reagent based assay. The series is classed as functional. The conditions noted are these: SW-620, 72 h. The method in brief:
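SW620 cells, parental, overexpressing β-catenin S33Y, or with Axin-1 knocked down by lentiviral shRNA. Treated with compound or vehicle for 72 h.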

For series [12], the system named is SW480. Nature of the series: Growth inhibition of human SW480 cells by Cell-titer-fluor reagent based assay. The series is classed as functional.
Series [13] is described as follows: Toxicity in C57BL/6 mouse assessed as effect on body weight at 100 mg/kg/day, ip for 21 days. The conditions noted are these: in vivo, 504 h. The series is classed as organism-based.
The test system of series [14] is SW-620. Nature of the series: Antitumor activity against human SW620 cells xenografted in nude mouse assessed as reduction in tumor volume at 50 mg/kg, ip QD for 32 consecutive days relative to control. The series is classed as functional. Details: scale not given: the % may be the effect or the level left. The method in brief: as §3
Series [15] concerns Mus musculus. Kind of series: Inhibition of Wnt/beta-Catenin signaling in nude mouse xenografted with human SW620 cells assessed as reduction in S100A4 mRNA expression at 50 mg/kg, ip QD for 32 consecutive days by RT-PCR analysis. The series is classed as organism-based. The conditions noted are these: in vivo. The method in brief: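 Six-week-old nude mice implanted subcutaneously in the right flank with 2×10^6 SW620 cells. Randomized at mean tumor volume 100–200 mm³, n = 6/group. Dosed IP once daily for 32 days at 10 or 50 mg/kg, or vehicle (10% DMSO, 10% Kolliphor, 80% saline). Tumors collected at day 32; Axin-2, MMP-7 and S100A4 expression measured by RT-PCR.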

The test system of series [16] is SW-620. Kind of series: Antitumor activity against human SW620 cells xenografted in nude mouse assessed as reduction in tumor weight at 10 mg/kg, ip QD for 32 consecutive days. The series is classed as functional, organism-based. The essentials: as §3
For the next series, the system named is HEK293. Nature of the series: Induction of Axin-1 protein expression in recombinant human Wnt-3a-induced Wnt-HEK293 cells at 1 uM by Western blot analysis. The series is classed as functional, cell-based.
Series [17] can be described thus: Toxicity in C57BL/6 mouse assessed as effect on AST level at 100 mg/kg/day, ip for 21 days. The series is classed as organism-based. The conditions noted are these: in vivo, 504 h.
Series [18] is described as follows: Cmax in C57BL/6J mouse at 5 mg/kg, po by UPLC-MS analysis. It counts as ADME, organism-based. Details: dose 5 mg/kg, route oral. The conditions noted are these: in vivo. The essentials: as §1
Series [19] relates to Mus musculus. Nature of the series: Activation of AMPK in nude mouse xenografted with human SW620 cells assessed as increase in AMPK phosphorylation at 50 mg/kg, ip QD for 32 consecutive days by Western blot analysis. It counts as functional, organism-based. The method in brief: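 Nude mice carried subcutaneous SW620 xenografts (2×10^6 cells, right flank). Dosing began once mean tumor volume reached 100–200 mm³: 50 mg/kg ip once daily for 32 days, vehicle 10% DMSO/10% Kolliphor/80% saline. Tumors taken at day 32 and lysed in RIPA with protease inhibitors. Western blot with 20 µL of 2 mg/mL lysate on 7.5% SDS-PAGE, probed for pAMPK/AMPK or pACC/ACC, ECL detection.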

The species named for series [20] is Homo sapiens. Nature of the series: Inhibition of Wnt/beta-Catenin signaling in human SW620 cells assessed as reduction in c-Myc mRNA expression at 10 uM incubated for 24 hrs by real-time PCR analysis. The series is classed as cell-based. The essentials: as §2
In series [21] the test system is SW-620. Nature of the series: Induction of apoptosis in human SW620 cells assessed as late apoptotic cells level at 1 uM incubated for 48 hrs by AAD-7 and FITC-annexin-V staining based flow cytometry (reference value: 7.6%). It counts as functional.

Calls of active or inactive are those of the source. No cut-off for these calls is given here.

MAP kinase-activated protein kinase 3 (Homo sapiens), sequence (Q16644 whole entry, looked up): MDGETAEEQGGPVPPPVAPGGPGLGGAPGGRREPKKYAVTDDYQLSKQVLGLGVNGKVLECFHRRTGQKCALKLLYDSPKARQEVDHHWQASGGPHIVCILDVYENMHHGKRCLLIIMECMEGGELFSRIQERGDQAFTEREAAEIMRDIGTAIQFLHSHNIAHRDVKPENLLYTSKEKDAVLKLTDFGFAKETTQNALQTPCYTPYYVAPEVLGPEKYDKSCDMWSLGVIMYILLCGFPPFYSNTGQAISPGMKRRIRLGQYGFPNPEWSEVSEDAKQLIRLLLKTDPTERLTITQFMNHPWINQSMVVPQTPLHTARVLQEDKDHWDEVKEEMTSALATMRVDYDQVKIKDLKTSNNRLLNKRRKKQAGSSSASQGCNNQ

Regarding `Cc1c(C(=O)Nc2ccc3ccccc3n2)cnn1-c1ccccc1Br`, in series [1], the half-life is 2.9 h. Moreover, the inhibition result (in the series listed under Homo sapiens [2]; in the series listed under Homo sapiens [4]; in series [5]; in the series filed under Homo sapiens [20]) was “Active” each time. The Activity result in the series with SW480 [3] is “Dose-dependent effect”; in the series with SW-620 [6] it was 0.00722%; in the series with HT-29, “Dose-dependent effect”; in the series on SW-620 [7], 23.4%; in series [8], “Non-Toxic”; with SW-620 [9], 0%. Also, the Activity entry in series [13] is reported as “Non-Toxic”; in the series with SW-620 [14], 49%; in series [17] it was “Non-Toxic”; in the series on SW-620 [21], 9.43%. The result with SW-620 [10], in the series with SW-620 [16], in the series on HEK293 and in the series with Mus musculus [19] was Active. The molecule further yielded an IC50 with SW-620 [11] of 67.8 nM. The molecule further yielded a GI50 in the series on SW480 [12] of 2400 nM. Besides, the “inhibition (INH)” value in the series on Mus musculus [15] was “Active”. The Cmax in [18] is 5200 ng/mL.
